Test results as given in ChEMBL document CHEMBL3763041, “Design and synthesis of new imidazo[1,2-a]pyridine and imidazo[1,2-a]pyrazine derivatives with antiproliferative activity against melanoma cells” (Eur J Med Chem, 2016).
pIC50: −log10 of the molar value.

Assays:
[1] = Antiproliferative activity against human A375P cells expressing BRAF V600E mutant after 72 hrs by CellTiter-Glo assay; type: functional, cell-based
[2] = target: Serine/threonine-protein kinase B-raf (Homo sapiens, UniProt P15056); experiment: Inhibition of wild-type B-Raf (unknown origin) using MEK1 K97M as substrate preincubated for 90 mins followed by substrate addition measured after 1 hr by fluorescence polarization assay
Chain of Serine/threonine-protein kinase B-raf (Homo sapiens, UniProt P15056) (P15056 whole entry): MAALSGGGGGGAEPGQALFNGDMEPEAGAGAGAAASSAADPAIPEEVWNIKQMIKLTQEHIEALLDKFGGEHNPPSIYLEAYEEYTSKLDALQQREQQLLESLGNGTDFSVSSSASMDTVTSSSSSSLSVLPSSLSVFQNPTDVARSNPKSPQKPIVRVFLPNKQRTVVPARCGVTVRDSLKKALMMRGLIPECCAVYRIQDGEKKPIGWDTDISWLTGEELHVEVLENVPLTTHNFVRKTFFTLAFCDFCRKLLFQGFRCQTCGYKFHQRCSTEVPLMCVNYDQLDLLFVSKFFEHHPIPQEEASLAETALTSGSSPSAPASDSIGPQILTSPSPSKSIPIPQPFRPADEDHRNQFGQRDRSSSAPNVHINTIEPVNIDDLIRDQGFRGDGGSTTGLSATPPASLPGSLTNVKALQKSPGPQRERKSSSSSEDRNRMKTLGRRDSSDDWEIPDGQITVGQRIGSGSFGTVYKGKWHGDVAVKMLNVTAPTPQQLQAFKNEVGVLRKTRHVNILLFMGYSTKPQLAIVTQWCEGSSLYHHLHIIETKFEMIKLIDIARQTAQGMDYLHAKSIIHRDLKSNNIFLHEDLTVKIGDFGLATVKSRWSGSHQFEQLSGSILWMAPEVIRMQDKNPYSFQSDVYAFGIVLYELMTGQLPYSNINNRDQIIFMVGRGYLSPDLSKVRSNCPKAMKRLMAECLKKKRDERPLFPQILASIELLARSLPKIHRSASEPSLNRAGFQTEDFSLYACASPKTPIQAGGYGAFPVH
Summary of the method: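 After ATP-containing solution was added, the reaction ran 1 h at room temperature. It was stopped with ADP detection mix (EDTA, ADP² antibody, 3 nM ADP Alexa633 tracer).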

[3] = target: Serine/threonine-protein kinase B-raf (Homo sapiens, UniProt P15056, V600E); experiment: Inhibition of B-Raf V600E mutant (unknown origin) using MEK1 K97M as substrate preincubated for 90 mins followed by substrate addition measured after 1 hr by fluorescence polarization assay
Chain of Serine/threonine-protein kinase B-raf (Homo sapiens, UniProt P15056, V600E) (P15056 2-766 V600E limits assumed): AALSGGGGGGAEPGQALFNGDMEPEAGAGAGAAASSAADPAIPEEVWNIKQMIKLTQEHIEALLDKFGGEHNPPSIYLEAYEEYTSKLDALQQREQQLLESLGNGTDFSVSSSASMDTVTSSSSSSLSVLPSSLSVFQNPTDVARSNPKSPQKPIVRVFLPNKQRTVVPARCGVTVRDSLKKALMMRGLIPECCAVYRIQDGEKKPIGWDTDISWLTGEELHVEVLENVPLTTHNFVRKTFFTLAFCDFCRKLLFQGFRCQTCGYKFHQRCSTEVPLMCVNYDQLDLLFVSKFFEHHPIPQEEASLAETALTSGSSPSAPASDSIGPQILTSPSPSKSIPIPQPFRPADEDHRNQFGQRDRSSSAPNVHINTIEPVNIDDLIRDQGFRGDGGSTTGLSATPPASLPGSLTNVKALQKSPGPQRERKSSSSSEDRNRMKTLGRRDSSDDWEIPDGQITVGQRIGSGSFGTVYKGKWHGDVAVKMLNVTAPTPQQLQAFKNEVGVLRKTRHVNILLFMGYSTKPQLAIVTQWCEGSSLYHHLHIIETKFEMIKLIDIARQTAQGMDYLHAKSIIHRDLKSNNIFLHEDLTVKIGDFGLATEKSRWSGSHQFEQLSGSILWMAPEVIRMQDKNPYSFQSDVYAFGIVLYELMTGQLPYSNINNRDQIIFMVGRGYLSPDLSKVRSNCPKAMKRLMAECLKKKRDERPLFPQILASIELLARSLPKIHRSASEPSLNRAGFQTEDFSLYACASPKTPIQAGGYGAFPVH
Summary of the method: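 Reactions used 30 nM B-Raf(V600E) enzyme with MEK1 K97M substrate. Kinase reaction ran 1 h at room temperature after ATP-containing solution was added. It was stopped with ADP detection mix (20 mM HEPES pH 7.5, 40 mM EDTA, 10 mM MgCl₂, 0.02% Brij 35, ADP² antibody, 3 nM ADP Alexa633 tracer).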

[4] = Antiproliferative activity against human HCT116 cells after 72 hrs by CellTiter-Glo assay; type: functional, cell-based; conditions: HCT-116, 72 h
[5] = Antiproliferative activity against human PC-9ER cells after 72 hrs by CellTiter-Glo assay; type: functional, cell-based
[6] = Antiproliferative activity against human HKE3 cells after 72 hrs by CellTiter-Glo assay; type: functional, cell-based; conditions: HKE3, 72 h
[7] = Antiproliferative activity against human PC9 cells after 72 hrs by CellTiter-Glo assay; type: functional, cell-based; conditions: PC-9, 72 h
[8] = test system: A549; experiment: Antiproliferative activity against human A549 cells after 72 hrs by CellTiter-Glo assay; type: functional, cell-based; conditions: A549, 72 h
[9] = test system: NCI-H358; experiment: Antiproliferative activity against human NCI-H358 cells after 72 hrs by CellTiter-Glo assay; type: functional, cell-based; conditions: NCI-H358, 72 h

With `O=C(Nc1cccc(-c2cnc3c(NC(=O)c4ccc(Br)cc4)nccn23)c1)Nc1ccc(F)cc1F` the pIC50 [1] was 5.43.
`O=C(Nc1cccc(-c2cnc3c(NC(=O)c4cc(C(F)(F)F)cc(C(F)(F)F)c4)nccn23)c1)Nc1ccc(F)cc1F` gave a pIC50 [1] of 6.96.
`O=C(Nc1cccc(-c2cnc3c(NC(=O)c4ccc(F)c(C(F)(F)F)c4)nccn23)c1)Nc1ccc(F)cc1F` showed a pIC50 [1] of 6.39.
`O=C(Nc1cccc(-c2cnc3c(NC(=O)c4cccc(C(F)(F)F)c4)nccn23)c1)Nc1ccc(Cl)c(C(F)(F)F)c1` showed a pIC50 [1] of 6.25.
Work on `O=C(Nc1cccc(-c2cnc3c(NC(=O)c4ccc(F)c(C(F)(F)F)c4)nccn23)c1)Nc1ccc(Cl)c(C(F)(F)F)c1` yielded a pIC50 [2] of under 4.90, a pIC50 [1] of 7.22 and a pIC50 [3] of 5.30.
For `O=C(Nc1cccc(-c2cnc3c(NC(=O)c4ccc(C(F)(F)F)cc4)nccn23)c1)Nc1ccc(Cl)c(C(F)(F)F)c1`, the pIC50 [1] was 5.76.
Molecule `O=C(Nc1cccc(-c2cnc3c(NC(=O)c4ccccc4)nccn23)c1)Nc1ccc(F)cc1F` has a pIC50 [1] of 5.70.
Work on `O=C(Nc1cccc(-c2cnc3c(NC(=O)c4ccccc4)nccn23)c1)Nc1ccc(Cl)c(C(F)(F)F)c1` yielded a pIC50 [1] of 5.85.
Molecule `O=C(Nc1cccc(-c2cnc3c(NC(=O)c4ccc(Cl)c(Cl)c4)nccn23)c1)Nc1ccc(F)cc1F` has a pIC50 [1] of 5.72.
In the case of `O=C(Nc1cccc(-c2cnc3c(NC(=O)c4cc(Cl)c(F)c(Cl)c4)nccn23)c1)Nc1ccc(F)cc1F`, the pIC50 [1] was 6.41.
`O=C(Nc1cccc(-c2cnc3c(NC(=O)c4cc(Cl)cc(Cl)c4)nccn23)c1)Nc1ccc(F)cc1F` showed a pIC50 [4] of 6.06, a pIC50 [5] of 5.59 and a pIC50 [6] of 6.21. For the same molecule, the pIC50 [7] was 5.56, the pIC50 [2] was under 4.90 and the pIC50 [1] was 7.22. The pIC50 [8] was 5.58, the pIC50 [9] was 5.38 and the pIC50 [3] was under 4.90.
With `O=C(Nc1cccc(-c2cnc3c(NC(=O)c4ccc(F)c(Cl)c4)nccn23)c1)Nc1ccc(F)cc1F` the pIC50 [1] was 5.81.
`O=C(Nc1cccc(-c2cnc3c(NC(=O)c4ccc(Cl)c(C(F)(F)F)c4)nccn23)c1)Nc1ccc(F)cc1F` showed a pIC50 [1] of 6.10.
`O=C(Nc1cccc(-c2cnc3c(NC(=O)c4cc(F)cc(F)c4)nccn23)c1)Nc1ccc(Cl)c(C(F)(F)F)c1` gave a pIC50 [1] of 5.71.
For `O=C(Nc1cccc(-c2cnc3c(NC(=O)c4cc(Cl)cc(Cl)c4)nccn23)c1)c1ccc(Cl)c(C(F)(F)F)c1`, the pIC50 [4] was 5.74, the pIC50 [5] was 5.44 and the pIC50 [6] was 6.08. The pIC50 [7] was 5.44, the pIC50 [2] was under 4.90 and the pIC50 [1] was 7.40. For the same molecule, the pIC50 [8] was 5.49, the pIC50 [9] was 5.38 and the pIC50 [3] was under 4.90.
For `O=C(Nc1cccc(-c2cnc3c(NC(=O)c4ccc(F)c(Cl)c4)nccn23)c1)Nc1ccc(Cl)c(C(F)(F)F)c1`, the pIC50 [1] was 5.89.
`O=C(Nc1cccc(-c2cnc3c(NC(=O)c4cc(F)cc(F)c4)nccn23)c1)Nc1ccc(F)cc1F` showed a pIC50 [1] of 5.24.
Work on `O=C(Nc1cccc(-c2cnc3c(NC(=O)c4cccc(Cl)c4Cl)nccn23)c1)Nc1ccc(F)cc1F` yielded a pIC50 [1] of 6.77.
For `O=C(Nc1cccc(-c2cnc3c(NC(=O)c4ccc(OC(F)(F)F)cc4)nccn23)c1)Nc1ccc(F)cc1F`, the pIC50 [1] was 5.42.
For `Cc1ccc(C(=O)Nc2nccn3c(-c4cccc(NC(=O)Nc5ccc(F)cc5F)c4)cnc23)cc1Cl`, the pIC50 [1] was 5.70.
In the case of `O=C(Nc1cccc(-c2cnc3c(NC(=O)c4cc(C(F)(F)F)cc(C(F)(F)F)c4)nccn23)c1)Nc1ccc(Cl)c(C(F)(F)F)c1`, the pIC50 [4] was 5.27, the pIC50 [5] was 4.84 and the pIC50 [6] was 5.20. The pIC50 [7] was 4.94, the pIC50 [2] was under 4.90 and the pIC50 [1] was 8.00. For the same molecule, the pIC50 [8] was 4.98, the pIC50 [9] was 5.12 and the pIC50 [3] was under 4.90.
For `Cc1ccc(C(=O)Nc2nccn3c(-c4cccc(NC(=O)Nc5ccc(Cl)c(C(F)(F)F)c5)c4)cnc23)cc1Cl`, the pIC50 [1] was 5.94.
`Cc1cc(C)cc(C(=O)Nc2nccn3c(-c4cccc(NC(=O)Nc5ccc(F)cc5F)c4)cnc23)c1` showed a pIC50 [1] of 6.92.
Work on `COc1ccc(NC(=O)Nc2cccc(-c3cnc4c(N)nccn34)c2)cc1` yielded a pIC50 [1] of 5.52.
Molecule `O=C(Nc1cccc(-c2cnc3c(NC(=O)c4cccc(C(F)(F)F)c4)nccn23)c1)Nc1ccc(F)cc1F` has a pIC50 [1] of 6.36.
For `O=C(Nc1cccc(-c2cnc3c(NC(=O)c4ccc(C(F)(F)F)cc4)nccn23)c1)Nc1ccc(F)cc1F`, the pIC50 [1] was 5.56.
For `O=C(Nc1cccc(-c2cnc3c(NC(=O)c4cc(Cl)cc(Cl)c4)nccn23)c1)Nc1ccc(Cl)c(C(F)(F)F)c1`, the pIC50 [4] was 5.02, the pIC50 [5] was 5.10 and the pIC50 [6] was 5.00. For the same molecule, the pIC50 [7] was 4.94, the pIC50 [2] was under 4.90 and the pIC50 [1] was 7.52. The pIC50 [8] was 5.07, the pIC50 [9] was 5.07 and the pIC50 [3] was under 4.90.
`O=C(Nc1cccc(-c2cnc3c(NC(=O)c4cccc(OC(F)(F)F)c4)nccn23)c1)Nc1ccc(F)cc1F` gave a pIC50 [1] of 6.02.
With `CCCS(=O)(=O)Nc1ccc(F)c(C(=O)c2c[nH]c3ncc(-c4ccc(Cl)cc4)cc23)c1F` [VEMURAFENIB] the pIC50 [1] was 6.43.
